Experimental data as given in ChEMBL document CHEMBL1138465, “N-aryl-oxazolidin-2-imine muscle selective androgen receptor modulators enhance potency through pharmacophore reorientation” (J Med Chem, 2009).
Values after ≈ are worked out from the molar mass of the structure shown.

Tests used:
[1] = Aqueous solubility of the compound; type: physicochemical
Androgen receptor [2] = biological target: T1, Androgen receptor (Homo sapiens, UniProt P10275); experiment: Displacement of [3H[DHT from androgen receptor endogenously expressed in human MDA-MB-453 cells; type: cell-based
T1 sequence (P10275 whole entry): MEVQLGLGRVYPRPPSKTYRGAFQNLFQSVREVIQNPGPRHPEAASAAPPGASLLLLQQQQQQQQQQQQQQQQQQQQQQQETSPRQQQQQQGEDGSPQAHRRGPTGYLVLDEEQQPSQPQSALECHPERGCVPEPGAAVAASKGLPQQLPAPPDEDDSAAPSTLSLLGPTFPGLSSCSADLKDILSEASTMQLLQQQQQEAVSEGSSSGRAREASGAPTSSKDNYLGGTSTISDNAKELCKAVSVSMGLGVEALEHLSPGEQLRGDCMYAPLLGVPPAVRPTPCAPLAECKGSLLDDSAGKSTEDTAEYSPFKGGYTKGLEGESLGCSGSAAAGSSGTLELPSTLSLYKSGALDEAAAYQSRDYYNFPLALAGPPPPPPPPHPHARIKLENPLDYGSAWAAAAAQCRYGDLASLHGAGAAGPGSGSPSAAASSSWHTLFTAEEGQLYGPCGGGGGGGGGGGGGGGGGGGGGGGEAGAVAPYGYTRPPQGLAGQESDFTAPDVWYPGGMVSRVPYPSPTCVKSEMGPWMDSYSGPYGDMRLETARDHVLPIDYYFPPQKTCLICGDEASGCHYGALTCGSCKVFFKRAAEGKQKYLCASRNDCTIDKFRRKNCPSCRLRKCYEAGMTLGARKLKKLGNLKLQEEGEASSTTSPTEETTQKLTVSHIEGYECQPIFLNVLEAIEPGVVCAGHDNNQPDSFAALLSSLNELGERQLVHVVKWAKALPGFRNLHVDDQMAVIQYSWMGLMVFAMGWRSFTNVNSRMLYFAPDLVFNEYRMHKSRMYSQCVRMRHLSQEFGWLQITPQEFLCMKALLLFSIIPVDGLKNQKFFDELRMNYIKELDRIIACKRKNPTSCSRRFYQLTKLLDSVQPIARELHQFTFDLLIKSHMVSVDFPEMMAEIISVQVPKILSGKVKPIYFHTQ

Androgen receptor [3] = biological target: T2, Androgen receptor (Rattus norvegicus, UniProt P15207); experiment: Agonist activity at rat androgen receptor expressed in mouse skeletal muscle C2C12 cells assessed as transcriptional activation after 24 hrs by androgen-specific response element driven luciferase reporter gene assay; type: functional, cell-based
T2 sequence (P15207 whole entry): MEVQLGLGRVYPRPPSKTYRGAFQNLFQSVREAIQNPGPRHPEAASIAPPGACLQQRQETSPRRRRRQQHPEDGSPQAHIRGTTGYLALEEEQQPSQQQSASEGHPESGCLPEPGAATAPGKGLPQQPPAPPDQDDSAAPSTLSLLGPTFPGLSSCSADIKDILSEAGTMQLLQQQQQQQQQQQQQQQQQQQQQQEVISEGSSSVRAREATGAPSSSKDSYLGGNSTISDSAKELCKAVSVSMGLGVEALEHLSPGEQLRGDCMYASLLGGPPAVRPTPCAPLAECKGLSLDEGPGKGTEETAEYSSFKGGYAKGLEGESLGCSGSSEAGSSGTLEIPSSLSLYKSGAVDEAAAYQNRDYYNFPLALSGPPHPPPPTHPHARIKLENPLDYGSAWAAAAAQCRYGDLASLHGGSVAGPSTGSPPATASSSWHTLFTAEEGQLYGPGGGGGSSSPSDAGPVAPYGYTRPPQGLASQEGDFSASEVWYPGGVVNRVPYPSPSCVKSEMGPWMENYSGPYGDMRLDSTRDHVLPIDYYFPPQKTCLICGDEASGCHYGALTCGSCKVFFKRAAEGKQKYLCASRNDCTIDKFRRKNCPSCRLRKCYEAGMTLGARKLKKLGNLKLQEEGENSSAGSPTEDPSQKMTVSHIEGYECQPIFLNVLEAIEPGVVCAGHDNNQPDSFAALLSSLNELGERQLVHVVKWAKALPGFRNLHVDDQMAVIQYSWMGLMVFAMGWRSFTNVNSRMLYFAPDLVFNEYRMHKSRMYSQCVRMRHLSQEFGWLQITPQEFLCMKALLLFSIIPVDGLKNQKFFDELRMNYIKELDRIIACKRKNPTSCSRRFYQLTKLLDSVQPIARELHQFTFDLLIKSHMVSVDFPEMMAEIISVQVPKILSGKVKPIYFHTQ

Androgen receptor [4] = biological target: T2, Androgen receptor; experiment: […] at rat AR expressed in mouse skeletal muscle C2C12 cells assessed as transcriptional activation after 24 hrs by androgen-specific response element driven luciferase reporter gene assay; type: functional, cell-based
Androgen receptor [5] = biological target: T2, Androgen receptor; experiment: Intrinsic activity at rat androgen receptor expressed in mouse skeletal muscle C2C12 cells assessed as transcriptional activation after 24 hrs by androgen-specific response element driven luciferase reporter gene assay relative to control; type: cell-based
[6] = AUC in rat at 5 mg/kg, po; type: ADME, organism-based; parameters: dose 5 mg/kg, route oral; settings: plasma
Rattus norvegicus [7] = experiment: Anabolic activity in castrated male Harlan Sprague-Dawley rat assessed as intact growth of Levator ani muscle at 0.00001 mg/kg, po after 14 days; type: functional; settings: dose 1e-05 mg/kg
Rattus norvegicus [8] = experiment: Anabolic activity in castrated male Harlan Sprague-Dawley rat assessed as intact growth of Levator ani muscle at 0.0001 mg/kg, po after 14 days; type: functional
Rattus norvegicus [9] = experiment: Anabolic activity in castrated male Harlan Sprague-Dawley rat assessed as intact growth of Levator ani muscle at 0.001 mg/kg, po after 14 days; type: functional
Rattus norvegicus [10] = experiment: Anabolic activity in castrated male Harlan Sprague-Dawley rat assessed as intact growth of Levator ani muscle at 0.01 mg/kg, po after 14 days; type: functional
Rattus norvegicus [11] = experiment: Anabolic activity in castrated male Harlan Sprague-Dawley rat assessed as intact growth of Levator ani muscle at 0.03 mg/kg, po after 14 days; type: functional
Rattus norvegicus [12] = experiment: Anabolic activity in castrated male Harlan Sprague-Dawley rat assessed as intact growth of Levator ani muscle at 0.1 mg/kg, po after 14 days; type: functional
Rattus norvegicus [13] = experiment: Anabolic activity in castrated male Harlan Sprague-Dawley rat assessed as intact growth of Levator ani muscle at 0.3 mg/kg, po after 14 days; type: functional
Rattus norvegicus [14] = experiment: Anabolic activity in po dosed castrated male Harlan Sprague-Dawley rat assessed as intact growth of Levator ani muscle after 14 days; type: functional; settings: 336 h
Rattus norvegicus [15] = experiment: Anabolic activity in castrated male Harlan Sprague-Dawley rat assessed as intact growth of prostate at 0.00001 mg/kg, po after 14 days; type: functional, Prostate gland; settings: dose 1e-05 mg/kg
Rattus norvegicus [16] = experiment: Anabolic activity in castrated male Harlan Sprague-Dawley rat assessed as intact growth of prostate at 0.0001 mg/kg, po after 14 days; type: functional, Prostate gland
Rattus norvegicus [17] = experiment: Anabolic activity in castrated male Harlan Sprague-Dawley rat assessed as intact growth of prostate at 0.001 mg/kg, po after 14 days; type: functional, Prostate gland
Rattus norvegicus [18] = experiment: Anabolic activity in castrated male Harlan Sprague-Dawley rat assessed as intact growth of prostate at 0.01 mg/kg, po after 14 days; type: functional, Prostate gland
Rattus norvegicus [19] = experiment: Anabolic activity in castrated male Harlan Sprague-Dawley rat assessed as intact growth of prostate at 0.03 mg/kg, po after 14 days; type: functional, Prostate gland
Rattus norvegicus [20] = experiment: Anabolic activity in castrated male Harlan Sprague-Dawley rat assessed as intact growth of prostate at 0.1 mg/kg, po after 14 days; type: functional, Prostate gland
Rattus norvegicus [21] = experiment: Anabolic activity in castrated male Harlan Sprague-Dawley rat assessed as intact growth of prostate at 0.3 mg/kg, po after 14 days; type: functional, Prostate gland
Rattus norvegicus [22] = experiment: Anabolic activity in po dosed castrated male Harlan Sprague-Dawley rat assessed as intact growth of prostate after 14 days; type: functional; settings: Prostate gland, 336 h
[23] = Chemical stability in 0.1N HCl assessed as drug remaining after 24 hrs; type: physicochemical; settings: read-out: Stability
Method in brief: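 Compound held in solution in 0.1 N HCl at 37 °C for 24 h, used as a model of gut pH; the percentage of intact compound remaining at 24 h was the read-out.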

Rattus norvegicus [24] = experiment: Anabolic activity in sc dosed castrated male Harlan Sprague-Dawley rat assessed as intact growth of Levator ani muscle after 14 days; type: functional; settings: 336 h
Rattus norvegicus [25] = experiment: Anabolic activity in sc dosed castrated male Harlan Sprague-Dawley rat assessed as intact growth of prostate after 14 days; type: functional; settings: Prostate gland, 336 h

Cc1c(N2C(=O)[C@@H]3[C@H](O)CCN3C2=O)ccc(C#N)c1Cl
solubility [1]: 19 µg/mL (≈ 62.1 µM)

Cc1c(N2C[C@@H]3[C@H](O)CCN3C2=O)ccc(C#N)c1Cl
Ki (Androgen receptor [2]): 6 nM
EC50 (Androgen receptor [3]): 6.4 nM

CC[C@H]1[C@@H]2[C@@H](O)CCN2C(=O)N1c1ccc(C#N)c(Cl)c1C
EC50 (Androgen receptor [3]): 1.8 nM

Cc1c(N2C(NC#N)N3CC[C@H](O)[C@H]3[C@@H]2C)ccc(C#N)c1Cl (stereo partly specified)
Ki (Androgen receptor [2]): 17 nM
EC50 (Androgen receptor [3]): 1110 nM

Cc1c(/N=C2\NC[C@@H]3[C@H](O)CCN23)ccc(C#N)c1Cl
Ki (Androgen receptor [2]): 10 nM
EC50 (Androgen receptor [4]): 1800 nM

Cc1c(/N=C2\N(C(N)=O)C[C@@H]3[C@H](O)CCN23)ccc(C#N)c1Cl
Ki (Androgen receptor [2]): 19 nM
EC50 (Androgen receptor [5]): Active

Cc1c(/N=C2\O[C@@H](C(F)(F)F)[C@@H]3[C@@H](O)CCN23)ccc(C#N)c1Cl
Ki (Androgen receptor [2]): 0.3 nM
EC50 (Androgen receptor [3]): 0.2 nM
AUC [6]: 5.8 µM·h
Activity (Rattus norvegicus [7]): 21%
Activity (Rattus norvegicus [8]): 25%
Activity (Rattus norvegicus [9]): 59%
Activity (Rattus norvegicus [10]): 109.3%
Activity (Rattus norvegicus [11]): 103.5%
Activity (Rattus norvegicus [12]): 100.5%
Activity (Rattus norvegicus [13]): 103.9%
ED50 (Rattus norvegicus [14]): 0.0009 mg/kg
Activity (Rattus norvegicus [15]): 2.6%
Activity (Rattus norvegicus [16]): 3.6%
Activity (Rattus norvegicus [17]): 9.5%
Activity (Rattus norvegicus [18]): 38.8%
Activity (Rattus norvegicus [19]): 72.9%
Activity (Rattus norvegicus [20]): 103%
Activity (Rattus norvegicus [21]): 104.5%
ED50 (Rattus norvegicus [22]): 0.0143 mg/kg
remaining at 24 h [23]: 0.41%
ED50 (Rattus norvegicus [24]): 0.21 mg/kg
ED50 (Rattus norvegicus [25]): 0.42 mg/kg

Cc1c(/N=C2\O[C@H](C(F)(F)F)[C@@H]3[C@@H](O)CCN23)ccc(C#N)c1Cl
Ki (Androgen receptor [2]): 0.2 nM
EC50 (Androgen receptor [3]): 19 nM

Cc1c(/N=C2\O[C@@H](C(F)(F)F)[C@@H]3[C@H](O)CCN23)ccc(C#N)c1Cl
Ki (Androgen receptor [2]): 0.3 nM
EC50 (Androgen receptor [3]): 1.4 nM

Cc1c(/N=C2\OC[C@@H]3[C@H](O)CCN23)ccc(C#N)c1Cl
Ki (Androgen receptor [2]): 0.8 nM
EC50 (Androgen receptor [3]): 4.8 nM

Cc1c(/N=C2\N(C)C[C@@H]3[C@H](O)CCN23)ccc(C#N)c1Cl
Ki (Androgen receptor [2]): 1.9 nM
EC50 (Androgen receptor [3]): 44 nM

Cc1c(/N=C2\OC[C@@H]3[C@@H](O)CCN23)ccc(C#N)c1Cl
Ki (Androgen receptor [2]): 0.3 nM
EC50 (Androgen receptor [3]): 14 nM

Cc1c(/N=C2\O[C@H](C(F)(F)F)[C@@H]3[C@H](O)CCN23)ccc(C#N)c1Cl
Ki (Androgen receptor [2]): 2.3 nM
EC50 (Androgen receptor [3]): 1.1 nM

Cc1c(/N=C2\OC(C(C)C)[C@@H]3[C@H](O)CCN23)ccc(C#N)c1Cl (single isomer, unassigned)
Ki (Androgen receptor [2]): 0.7 nM
EC50 (Androgen receptor [3]): 3.7 nM
